In ChEMBL document CHEMBL1154716, “Synthesis of some new S-triazine based chalcones and their derivatives as potent antimicrobial agents” (2010):
≈ marks a conversion by molar mass, not a printed value. Calls of active or inactive are those of the source. No cut-off for these calls is given here.

Columns and labels:
[1] = test system: Micrococcus flavus; assay: Antimicrobial activity against Micrococcus flavus at 10 ug/disk after 24 hrs by disk diffusion assay; assay type: functional; details: read-out: IZ
Method in brief: (§1)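 Disc diffusion on 4 mm filter discs. Bacteria are grown overnight in LB at 28 C, then adjusted in saline to 1.0 × 10^5 cfu/ml. The suspension is mixed into top agar over peptone agar plates. Plates are incubated 24 h at 28 C, and growth-inhibition zone diameter is measured. Streptomycin and ampicillin controls are applied from a 1 mg/ml stock. Tests are done in duplicate.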

[2] = test system: Escherichia coli; assay: Antimicrobial activity against Escherichia coli at 1 umol/spot after 18 hrs by TLC-bioautographic method; assay type: functional
Method in brief: (§2)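 TLC bioautography. Samples are spotted on silica gel TLC plates, then sprayed with bacteria (1.0 × 10^5 cfu/ml) in tryptic soy broth. Plates are incubated 18 h at 37 C and sprayed with 3% aqueous p-iodonitrotetrazolium violet. After a further 3 h, growth is stopped with 70% EtOH. White zones on a pink background are scored as inhibition-zone diameter with standard errors.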

[3] = test system: Bacillus cereus; assay: Antimicrobial activity against Bacillus cereus after 24 hrs by microdilution technique; assay type: functional
Method in brief: (§3)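 Broth microdilution in LB medium. Inoculum is 1.0 × 10^4 cfu per well, from a saline-adjusted suspension of 1.0 × 10^5 cfu/ml. Compounds are dissolved in DMSO. Incubated 24 h at 28 C. MIC is the lowest concentration with no visible growth under a binocular microscope. MBC is read by subculture into fresh broth for 72 h, with no growth taken as 99.5% kill. OD is read at 655 nm.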

[4] = test system: Listeria monocytogenes; assay: Antimicrobial activity against Listeria monocytogenes after 24 hrs by microdilution technique; assay type: functional; method in brief: as §3
[5] = test system: Listeria monocytogenes; assay: Antimicrobial activity against Listeria monocytogenes at 1 umol/spot after 18 hrs by TLC-bioautographic method; assay type: functional; method in brief: as §2
[6] = test system: Listeria monocytogenes; assay: Antimicrobial activity against Listeria monocytogenes at 1 umol/disk after 24 hrs by disk diffusion assay; assay type: functional; method in brief: as §1
[7] = test system: Salmonella typhimurium; assay: Antimicrobial activity against Salmonella Typhimurium after 24 hrs by microdilution technique; assay type: functional, Salmonella enterica subsp. enterica serovar Typhimurium; details: Salmonella enterica; method in brief: as §3
[8] = test system: Pseudomonas aeruginosa; assay: Antimicrobial activity against Pseudomonas aeruginosa at 1 umol/disk after 24 hrs by disk diffusion assay; assay type: functional; method in brief: as §1
[9] = test system: Salmonella typhimurium; assay: Antimicrobial activity against Salmonella Typhimurium at 1 umol/spot after 18 hrs by TLC-bioautographic method; assay type: functional; details: Salmonella enterica subsp. enterica serovar Typhimurium; method in brief: as §2
[10] = test system: Enterobacter cloacae; assay: Antimicrobial activity against Enterobacter cloacae at 1 umol/disk after 24 hrs by disk diffusion assay; assay type: functional; method in brief: as §1
[11] = test system: Micrococcus flavus; assay: Antimicrobial activity against Micrococcus flavus at 1 umol/spot after 18 hrs by TLC-bioautographic method; assay type: functional; method in brief: as §2
[12] = test system: Escherichia coli; assay: Antimicrobial activity against Escherichia coli at 10 ug/disk after 24 hrs by disk diffusion assay; assay type: functional; method in brief: as §1
[13] = test system: Enterobacter cloacae; assay: Antimicrobial activity against Enterobacter cloacae after 24 hrs by microdilution technique; assay type: functional; method in brief: as §3
[14] = test system: Staphylococcus aureus; assay: Antimicrobial activity against Staphylococcus aureus at 1 umol/spot after 18 hrs by TLC-bioautographic method; assay type: functional; method in brief: as §2
[15] = test system: Listeria monocytogenes; assay: Antimicrobial activity against Listeria monocytogenes at 10 ug/disk after 24 hrs by disk diffusion assay; assay type: functional; method in brief: as §1
[16] = test system: Pseudomonas aeruginosa; assay: Antimicrobial activity against Pseudomonas aeruginosa at 1 umol/spot after 18 hrs by TLC-bioautographic method; assay type: functional; method in brief: as §2
[17] = test system: Escherichia coli; assay: Antimicrobial activity against Escherichia coli at 1 umol/disk after 24 hrs by disk diffusion assay; assay type: functional; method in brief: as §1
[18] = test system: Staphylococcus aureus; assay: Antimicrobial activity against Staphylococcus aureus at 10 ug/disk after 24 hrs by disk diffusion assay; assay type: functional; method in brief: as §1
[19] = test system: Escherichia coli; assay: Antimicrobial activity against Escherichia coli after 24 hrs by microdilution technique; assay type: functional; method in brief: as §3
[20] = test system: Pseudomonas aeruginosa; assay: Antimicrobial activity against Pseudomonas aeruginosa at 10 ug/disk after 24 hrs by disk diffusion assay; assay type: functional; method in brief: as §1
[21] = test system: Micrococcus flavus; assay: Antimicrobial activity against Micrococcus flavus at 1 umol/disk after 24 hrs by disk diffusion assay; assay type: functional; method in brief: as §1
[22] = test system: Pseudomonas aeruginosa; assay: Antimicrobial activity against Pseudomonas aeruginosa after 24 hrs by microdilution technique; assay type: functional; method in brief: as §3
[23] = test system: Bacillus cereus; assay: Antimicrobial activity against Bacillus cereus at 10 ug/disk after 24 hrs by disk diffusion assay; assay type: functional; method in brief: as §1
[24] = test system: Bacillus cereus; assay: Antimicrobial activity against Bacillus cereus at 1 umol/spot after 18 hrs by TLC-bioautographic method; assay type: functional; method in brief: as §2
[25] = test system: Enterobacter cloacae; assay: Antimicrobial activity against Enterobacter cloacae at 10 ug/disk after 24 hrs by disk diffusion assay; assay type: functional; method in brief: as §1
[26] = test system: Salmonella typhimurium; assay: Antimicrobial activity against Salmonella Typhimurium at 10 ug/disk after 24 hrs by disk diffusion assay; assay type: functional, organism-based; details: Salmonella enterica subsp. enterica serovar Typhimurium; method in brief: as §1
[27] = test system: Micrococcus flavus; assay: Antimicrobial activity against Micrococcus flavus after 24 hrs by microdilution technique; assay type: functional; method in brief: as §3
[28] = test system: Salmonella typhimurium; assay: Antimicrobial activity against Salmonella Typhimurium at 1 umol/disk after 24 hrs by disk diffusion assay; assay type: functional, organism-based; details: Salmonella enterica subsp. enterica serovar Typhimurium; method in brief: as §1
[29] = test system: Staphylococcus aureus; assay: Antimicrobial activity against Staphylococcus aureus at 1 umol/disk after 24 hrs by disk diffusion assay; assay type: functional; method in brief: as §1
[30] = test system: Enterobacter cloacae; assay: Antimicrobial activity against Enterobacter cloacae at 1 umol/spot after 18 hrs by TLC-bioautographic method; assay type: functional; method in brief: as §2
[31] = test system: Bacillus cereus; assay: Antimicrobial activity against Bacillus cereus at 1 umol/disk after 24 hrs by disk diffusion assay; assay type: functional; method in brief: as §1
[32] = test system: Staphylococcus aureus; assay: Antimicrobial activity against Staphylococcus aureus after 24 hrs by microdilution technique; assay type: functional; method in brief: as §3

SMILES | zone of inhibition at 10 µg/disc [1] | inhibition zone (IZ) [2] | MBC [3] | MIC [3] | MBC [4] | MIC [4] | inhibition zone (IZ) [5] | inhibition zone (IZ) [6] | MBC [7] | MIC [7] | inhibition zone (IZ) [8] | inhibition zone (IZ) [9] | inhibition zone (IZ) [10] | inhibition zone (IZ) [11] | MBC [13] | MIC [13] | inhibition zone (IZ) [14] | inhibition zone (IZ) [15] | inhibition zone (IZ) [16] | inhibition zone (IZ) [17] | further results
Nc1nc(-c2ccc(Nc3nc(Nc4ccccc4)nc(Nc4ccccc4)n3)cc2)cc(-c2ccco2)n1 | 6 mm | 0.08 millimeter | 390 µM (≈ 200 µg/mL) | 195 µM (≈ 100 µg/mL) | 780 µM (≈ 401 µg/mL) | 780 µM (≈ 401 µg/mL) | 0.08 millimeter | inactive | 390 µM (≈ 200 µg/mL) | 195 µM (≈ 100 µg/mL) | inactive | inactive | inactive | 0.07 millimeter | 390 µM (≈ 200 µg/mL) | 195 µM (≈ 100 µg/mL) | 0.06 millimeter | inactive | inactive | 0.05 millimeter | zone of inhibition at 10 µg/disc ([12]; read-out: IZ): 10 mm; inhibition zone (IZ) [18]: inactive; MBC [19]: 390 µM (≈ 200 µg/mL); MIC [19]: 195 µM (≈ 100 µg/mL); inhibition zone (IZ) [20]: inactive; inhibition zone (IZ) [21]: 0.03 millimeter; MBC [22]: 780 µM (≈ 401 µg/mL); MIC [22]: 780 µM (≈ 401 µg/mL); inhibition zone (IZ) [23]: inactive; inhibition zone (IZ) [24]: inactive; inhibition zone (IZ) [25]: inactive; inhibition zone (IZ) [26]: inactive; MBC [27]: 390 µM (≈ 200 µg/mL); MIC [27]: 195 µM (≈ 100 µg/mL); inhibition zone (IZ) [28]: inactive; inhibition zone (IZ) [29]: inactive; inhibition zone (IZ) [30]: 0.08 millimeter; inhibition zone (IZ) [31]: inactive; MBC [32]: 390 µM (≈ 200 µg/mL); MIC [32]: 195 µM (≈ 100 µg/mL)
N#Cc1c(-c2ccc([N+](=O)[O-])cc2)cc(-c2ccc(Nc3nc(Nc4ccccc4)nc(Nc4ccccc4)n3)cc2)nc1N | 6 mm | inactive | 338 µM (≈ 200 µg/mL) | 169 µM (≈ 100 µg/mL) | 676 µM (≈ 401 µg/mL) | 676 µM (≈ 401 µg/mL) | 0.1 millimeter | inactive | 676 µM (≈ 401 µg/mL) | 676 µM (≈ 401 µg/mL) | inactive | inactive | inactive | 0.07 millimeter | 338 µM (≈ 200 µg/mL) | 169 µM (≈ 100 µg/mL) | inactive | inactive | 0.09 millimeter | inactive | inhibition zone (IZ) [12]: inactive; inhibition zone (IZ) [18]: inactive; MBC [19]: 676 µM (≈ 401 µg/mL); MIC [19]: 338 µM (≈ 200 µg/mL); inhibition zone (IZ) [20]: inactive; inhibition zone (IZ) [21]: 0.04 millimeter; MBC [22]: 676 µM (≈ 401 µg/mL); MIC [22]: 676 µM (≈ 401 µg/mL); inhibition zone (IZ) [23]: inactive; inhibition zone (IZ) [24]: inactive; inhibition zone (IZ) [25]: inactive; inhibition zone (IZ) [26]: inactive; MBC [27]: 676 µM (≈ 401 µg/mL); MIC [27]: 338 µM (≈ 200 µg/mL); inhibition zone (IZ) [28]: inactive; inhibition zone (IZ) [29]: inactive; inhibition zone (IZ) [30]: 0.09 millimeter; inhibition zone (IZ) [31]: inactive; MBC [32]: 676 µM (≈ 401 µg/mL); MIC [32]: 338 µM (≈ 200 µg/mL)
